Reference: ChEMBL document CHEMBL2203086, “Structure-Based Discovery of a Novel Pentamidine-Related Inhibitor of the Calcium-Binding Protein S100B” (ACS Med Chem Lett, 2012)

Assays:
[1] = Destabilization of rat/bovine S100B assessed as change in melting temperature by differential scanning calorimetry
Procedure, shortened: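 DSC on S100B dialyzed into 5 mM HEPES pH 7.2, 15 mM NaCl, 10 mM CaCl2, 0.5 mM TCEP, at 40-50 µM per monomer. Compound prepared in dialysis buffer, 200 µM final. Buffer reference scans subtracted and data normalized to protein concentration. Apparent Tm taken from peak maxima, compared against ligand-free S100B.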

[2] = Binding affinity to rat/bovine recombinant S100B at weaker site expressed in Escherichia coli [HMS174(DE3)strain] by NMR spectroscopy
[3] = Binding affinity to rat/bovine recombinant S100B at tight site expressed in Escherichia coli [HMS174(DE3)strain] by NMR spectroscopy
Malme-3M [4] = experiment: Growth inhibition of human MALME-3M cells transfected with S100B siRNA after 4 days by SYBR green assay; format: functional, cell-based
Procedure, shortened: (§1)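 MALME-3M melanoma cells, stable hairpin-vector lines with scrambled control siRNA (high S100B) or S100B knockdown siRNA (clone #7), grown in IMDM with 20% FBS, neomycin omitted during assay. Seeded in 384-well plates and grown 24 h at 37 °C, 5% CO2. Compound added, DMSO in controls, then 4 days incubation. Lysed with 1.2% Igepal plus SYBR Green I (1:10,000) for 24 h. Fluorescence read at 485/520 nm as a DNA/cell-number measure, and IC50 derived.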

Malme-3M [5] = experiment: Growth inhibition of human MALME-3M cells overexpressing calcium-binding protein S100B after 4 days by SYBR green assay; format: functional, cell-based; procedure, shortened: as §1
[6] = Binding affinity to rat/bovine recombinant S100B expressed in Escherichia coli [HMS174(DE3)strain] by NMR spectroscopy
[7] = Homo sapiens, Malme-3M, 96 h, read-out: IC50

## N=C(N)c1ccc(OCCCCCOc2ccc(C(=N)N)cc2)cc1 [PENTAMIDINE]
[1]
  ΔTm: 1 °C
[2]
  Kd: 40 µM
[3]
  Kd: 0.13 µM
Malme-3M [4]; [7]
  IC50: 12.2 µM
Malme-3M [5]; [7]
  IC50: 10.2 µM

## N=C(N)c1ccc(OCCCCCCOc2ccc(C(=N)N)cc2)cc1 [HEXAMIDINE]
[6]
  Kd: Not Active
Malme-3M [4]; malme-3m
  IC50: Not Active
Malme-3M [5]; malme-3m
  IC50: Not Active

## N=C(N)c1ccc(OCCCCCCCOc2ccc(C(=N)N)cc2)cc1 [HEPTAMIDINE]
[6]; read-out: Kd
  Kd: 6.9 µM
[1]
  ΔTm: 18.3 °C
Malme-3M [4]; [7]
  IC50: 6.8 µM
Malme-3M [5]; [7]
  IC50: 4.2 µM
